# In ChEMBL document CHEMBL3758104, “Reinvestigating Old Pharmacophores: Are 4-Aminoquinolines and Tetraoxanes Potential Two-Stage Antimalarials?” (J Med Chem, 2016):
# Activity calls are given as the source filed them. No cut-off for these calls is given here.
# Assays:
# [1] = Half life in human liver microsomes at 1 uM by LC-MS/MS analysis; format: ADME
# [2] = test system: HepG2; assay: Cytotoxicity against human HepG2 cells after 48 hrs by MTT assay; format: cell-based; conditions: HepG2, 48 h
# [3] = test system: Plasmodium berghei; assay: Antimalarial activity against Plasmodium berghei ANKA infected in C57Bl6 mouse at 10 mg/kg/day, po on days 3 to 5 by Thompson test; format: functional
# [4] = test system: Plasmodium berghei; assay: Antimalarial activity against Plasmodium berghei ANKA infected in C57Bl6 mouse at 20 mg/kg/day, po on days 3 to 5 by Thompson test; format: functional
# [5] = test system: Plasmodium falciparum; assay: Antimalarial activity against chloroquine-susceptible Plasmodium falciparum D6 after 48 hrs by [3H]hypoxanthine incorporation assay; format: functional, organism-based
# Procedure, shortened: (§1)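 P. falciparum D6 (Sierra I/UNC clone), W2 (Indochina I clone), TM91C235 (South-East Asian clone) cultured with compound; growth inhibition by [3H]hypoxanthine incorporation (modified Desjardins/Milhous method). Chloroquine, mefloquine, artemisinin as positive controls. IC50 in nM; technical triplicates, curve fits R2 0.96–1.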
# [6] = test system: Plasmodium falciparum; assay: Antimalarial activity against mutidrug resistant Plasmodium falciparum TM91C235 after 48 hrs by [3H]hypoxanthine incorporation assay; format: functional, organism-based; procedure, shortened: as §1
# [7] = test system: Plasmodium falciparum; assay: Antimalarial activity against chloroquine-resistant Plasmodium falciparum W2 after 48 hrs by [3H]hypoxanthine incorporation assay; format: functional, organism-based; procedure, shortened: as §1
# [8] = Half life in mouse liver microsomes at 1 uM by LC-MS/MS analysis; format: ADME
# [9] = Selectivity index, ratio of IC50 for human HepG2 cells to IC50 for chloroquine susceptible Plasmodium falciparum D6; format: toxicity, cell-based; conditions: read-out: Ratio IC50
# [10] = test system: Mus musculus; assay: Toxicity in Plasmodium berghei ANKA infected C57Bl6 mouse at 160 mg/kg/day, po administered for 3 days measured 2 times a day for 31 days; format: organism-based; conditions: in vivo, 744 h
# [11] = test system: Plasmodium berghei; assay: Antimalarial activity against Plasmodium berghei ANKA infected in C57Bl6 mouse at 160 mg/kg/day, po measured on day 3 to 5 by Thompson test; format: functional
# [12] = test system: Plasmodium berghei; assay: Antimalarial activity against Plasmodium berghei ANKA infected in C57Bl6 mouse at 80 mg/kg/day, po measured on day 3 to 5 by Thompson test; format: functional
# [13] = test system: Plasmodium berghei; assay: Antimalarial activity against Plasmodium berghei ANKA infected in C57Bl6 mouse at 40 mg/kg/day, po on days 3 to 5 by Thompson test; format: functional
# [14] = test system: Plasmodium berghei; assay: Antimalarial activity against Plasmodium berghei ANKA infected in po dosed C57Bl6 mouse administered on day 3 to 5 by Thompson test; format: functional
# Procedure, shortened: (§2)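 Modified Thompson test: C57Bl6 female mice inoculated intraperitoneally on day 0 with 1×10^6 P. berghei ANKA-infected erythrocytes; compound suspended in 0.5% hydroxyethylcellulose–0.1% Tween 80, given orally once daily on days 3, 4 and 5 post infection. Parasitemia by Giemsa-stained thin tail-blood smears on days 0, 3, 6, 10, 13, 17, 20, 24, 27, 31. Cure = survival without parasitemia to day 31.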
# [15] = Inhibition of beta hematin formation measured as hemin equivalent after 18 hrs; format: physicochemical
# Procedure, shortened: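 Hemin (16 mM in DMSO) mixed with compound at 0.125–5 mol equiv to hemin, plus water and 8 M acetate buffer pH 5.2, 25% DMSO final. Incubated 18 h at 37 °C. Pellet washed with DMSO, dissolved in 0.1 M NaOH, absorbance read at 405 nm (corrected at 670 nm) against a hemin calibration.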
# [16] = Octanol-water partition coefficient, logP of the compound; format: physicochemical
# [17] = target: hERG (KCNH2) (Homo sapiens, UniProt Q12809); assay: Inhibition of human ERG expressed in CHO cells at 5 uM by patch plate method; format: cell-based; conditions: CHO cells that express human ERG
# [18] = target: Voltage-gated inwardly rectifying potassium channel KCNH2 (Homo sapiens, UniProt Q12809); assay: Inhibition of human ERG expressed in CHO cells by patch plate method; format: cell-based
# [19] = test system: Salmonella typhimurium; assay: Mutagenic activity in Salmonella typhimurium TA98 at 500 ug/ml by Ames test in absence of S9 fractions; format: toxicity, organism-based; conditions: salmonella enterica subsp. enterica serovar typhimurium
# Procedure, shortened: (§3)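 Ames test in Salmonella typhimurium TA98 and TA100 at 500 μg/mL, with and without S9.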
# [20] = test system: Salmonella typhimurium; assay: Mutagenic activity in Salmonella typhimurium TA100 at 500 ug/ml by Ames test in absence of S9 fractions; format: toxicity, organism-based; conditions: salmonella enterica subsp. enterica serovar typhimurium; procedure, shortened: as §3
# [21] = test system: Plasmodium berghei; assay: Antimalarial activity against sporozoite stage of Plasmodium berghei infected in human Huh7 cells assessed as inhibition of parasite infection pre-incubated for 24 hrs followed by parasite infection measured after 48 hrs by bioluminescence assay; format: functional, organism-based; conditions: Huh-7
# [22] = test system: Salmonella typhimurium; assay: Mutagenic activity in Salmonella typhimurium TA98 at 500 ug/ml by Ames test in presence of S9 fractions; format: toxicity, organism-based, S9 Fraction; conditions: salmonella enterica subsp. enterica serovar typhimurium; procedure, shortened: as §3
# [23] = test system: Salmonella typhimurium; assay: Mutagenic activity in Salmonella typhimurium TA100 at 500 ug/ml by Ames test in presence of S9 fractions; format: toxicity, organism-based, S9 Fraction; conditions: salmonella enterica subsp. enterica serovar typhimurium; procedure, shortened: as §3
# [24] = test system: Plasmodium berghei; assay: Antimalarial activity against Plasmodium berghei ANKA infected in C57Bl6 mouse assessed as reduction of parasitemia at 20 mg/kg/day, po administered for day 3 to 5 measured on day 6 by Thompson test; format: functional, organism-based; procedure, shortened: as §2
# [25] = test system: Plasmodium berghei; assay: Antimalarial activity against Plasmodium berghei ANKA infected in C57Bl6 mouse assessed as curative effect at 20 to 40 mg/kg/day, po administered for day 3 to 5 by Thompson test
# [26] = test system: Plasmodium berghei; assay: Antimalarial activity against sporozoite stage of Plasmodium berghei infected in human Huh7 cells assessed as remaining parasite infection at 5 uM pre-incubated for 24 hrs followed by parasite infection measured after 48 hrs by bioluminescence assay; conditions: Huh-7
# [27] = test system: Plasmodium berghei; assay: Antimalarial activity against sporozoite stage of Plasmodium berghei infected in human Huh7 cells assessed as inhibition of parasite infection at 0.125 uM pre-incubated for 24 hrs followed by parasite infection measured after 48 hrs by bioluminescence assay; format: functional; conditions: Huh-7
# [28] = test system: Plasmodium berghei; assay: Antimalarial activity against sporozoite stage of Plasmodium berghei ANKA infected in C57Bl/6J mouse assessed as reduction in liver parasite load at 50 mg/kg/, po administered for 3 days measured after 48 hrs by luciferase reporter gene assay relative to control; format: functional; set-up: scale not given: the % may be the effect or the level left
# Procedure, shortened: (§4)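 C57BL/6J mice dosed by oral gavage (DMSO in sunflower oil) on three consecutive days: 24 h before, at, and 24 h after intravenous infection with luciferase-expressing P. berghei sporozoites. Controls got vehicle. Liver parasite load measured by in vivo luminescence 46–48 h after infection, after subcutaneous luciferin, expressed as % of controls. Two independent experiments.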
# [29] = test system: Plasmodium berghei; assay: Antimalarial activity against sporozoite stage of Plasmodium berghei ANKA infected in C57BL/6J mouse assessed as reduction in liver parasite load at 80 mg/kg/, po administered for 3 days measured after 48 hrs by luciferase reporter gene assay relative to control; format: functional; set-up: scale not given: the % may be the effect or the level left; procedure, shortened: as §4
# [30] = Intrinsic clearance in human hepatocytes assessed per 10^6 cells at 1 uM by LC-MS/MS analysis; format: ADME, cell-based, Hepatocyte; conditions: read-out: CLH
# Procedure, shortened: (§5)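 Cryopreserved human or mouse hepatocytes equilibrated for 30 min at 37 °C, then given 1 μM final compound in duplicate at 37 °C. Samples quenched at set times in ice-cold methanol with internal standards. Parent depletion by LC-MS/MS (MRM) as % of time zero, fitted to first-order decay. t1/2 = 0.693/k, and CLint derived from it. Verapamil and warfarin served as controls.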
# [31] = Intrinsic clearance in mouse hepatocytes assessed per 10^6 cells at 1 uM by LC-MS/MS analysis; format: ADME, cell-based, Hepatocyte; conditions: read-out: CLH; procedure, shortened: as §5
# [32] = test system: Hepatocyte; assay: Half life in human hepatocytes at 1 uM by LC-MS/MS analysis; format: ADME, cell-based; procedure, shortened: as §5
# [33] = Half life in mouse hepatocytes at 1 uM by LC-MS/MS analysis; format: ADME, cell-based, Hepatocyte; procedure, shortened: as §5
# [34] = test system: Hepatocyte; assay: Drug metabolism in human hepatocytes assessed as monohydroxylated metabolite formation at 1 uM after 60 mins by LC-MS/MS analysis; format: ADME, cell-based; conditions: 1 h
# Procedure, shortened: (§6)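 Hepatocyte incubation of 1 μM compound at 37 °C, in duplicate. Supernatants analysed by LC-MS/MS, with SRM monitoring of phase I and II metabolites (oxidation, demethylation, dehydrogenation, glucuronidation, oxidation + glucuronidation).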
# [35] = test system: Hepatocyte; assay: Drug metabolism in mouse hepatocytes assessed as monohydroxylated metabolite formation at 1 uM after 60 mins by LC-MS/MS analysis; format: ADME, cell-based; conditions: 1 h; procedure, shortened: as §6
# [36] = test system: Hepatocyte; assay: Drug metabolism in human hepatocytes assessed as dihydroxylated metabolite formation at 1 uM after 60 mins by LC-MS/MS analysis; format: ADME, cell-based; conditions: 1 h; procedure, shortened: as §6
# [37] = test system: Hepatocyte; assay: Drug metabolism in mouse hepatocytes assessed as dihydroxylated metabolite formation at 1 uM after 60 mins by LC-MS/MS analysis; format: ADME, cell-based; conditions: 1 h; procedure, shortened: as §6
# [38] = test system: Plasmodium berghei; assay: Antimalarial activity against Plasmodium berghei ANKA infected in C57Bl6 mouse assessed as reduction of parasitemia at 10 to 20 mg/kg/day, po administered for day 3 to 5 by Thompson test; format: functional, organism-based; procedure, shortened: as §2
# [39] = test system: Hepatocyte; assay: Metabolic stability in human hepatocytes assessed as compound remaining at 1 uM after 60 mins by LC-MS/MS analysis; format: ADME, cell-based; conditions: 2 h, in the assay text read “120 mins” for “60 mins”; procedure, shortened: as §5
# [40] = test system: Plasmodium berghei; assay: Antimalarial activity against sporozoite stage of Plasmodium berghei infected in human Huh7 cells assessed as remaining parasite infection at 2 uM pre-incubated for 24 hrs followed by parasite infection measured after 48 hrs by bioluminescence assay; conditions: Huh-7
# [41] = test system: Plasmodium berghei; assay: Antimalarial activity against sporozoite stage of Plasmodium berghei infected in human Huh7 cells assessed as remaining parasite infection at 10 uM pre-incubated for 24 hrs followed by parasite infection measured after 48 hrs by bioluminescence assay; conditions: Huh-7
# Chain of Voltage-gated inwardly rectifying potassium channel KCNH2 (Q12809 whole entry): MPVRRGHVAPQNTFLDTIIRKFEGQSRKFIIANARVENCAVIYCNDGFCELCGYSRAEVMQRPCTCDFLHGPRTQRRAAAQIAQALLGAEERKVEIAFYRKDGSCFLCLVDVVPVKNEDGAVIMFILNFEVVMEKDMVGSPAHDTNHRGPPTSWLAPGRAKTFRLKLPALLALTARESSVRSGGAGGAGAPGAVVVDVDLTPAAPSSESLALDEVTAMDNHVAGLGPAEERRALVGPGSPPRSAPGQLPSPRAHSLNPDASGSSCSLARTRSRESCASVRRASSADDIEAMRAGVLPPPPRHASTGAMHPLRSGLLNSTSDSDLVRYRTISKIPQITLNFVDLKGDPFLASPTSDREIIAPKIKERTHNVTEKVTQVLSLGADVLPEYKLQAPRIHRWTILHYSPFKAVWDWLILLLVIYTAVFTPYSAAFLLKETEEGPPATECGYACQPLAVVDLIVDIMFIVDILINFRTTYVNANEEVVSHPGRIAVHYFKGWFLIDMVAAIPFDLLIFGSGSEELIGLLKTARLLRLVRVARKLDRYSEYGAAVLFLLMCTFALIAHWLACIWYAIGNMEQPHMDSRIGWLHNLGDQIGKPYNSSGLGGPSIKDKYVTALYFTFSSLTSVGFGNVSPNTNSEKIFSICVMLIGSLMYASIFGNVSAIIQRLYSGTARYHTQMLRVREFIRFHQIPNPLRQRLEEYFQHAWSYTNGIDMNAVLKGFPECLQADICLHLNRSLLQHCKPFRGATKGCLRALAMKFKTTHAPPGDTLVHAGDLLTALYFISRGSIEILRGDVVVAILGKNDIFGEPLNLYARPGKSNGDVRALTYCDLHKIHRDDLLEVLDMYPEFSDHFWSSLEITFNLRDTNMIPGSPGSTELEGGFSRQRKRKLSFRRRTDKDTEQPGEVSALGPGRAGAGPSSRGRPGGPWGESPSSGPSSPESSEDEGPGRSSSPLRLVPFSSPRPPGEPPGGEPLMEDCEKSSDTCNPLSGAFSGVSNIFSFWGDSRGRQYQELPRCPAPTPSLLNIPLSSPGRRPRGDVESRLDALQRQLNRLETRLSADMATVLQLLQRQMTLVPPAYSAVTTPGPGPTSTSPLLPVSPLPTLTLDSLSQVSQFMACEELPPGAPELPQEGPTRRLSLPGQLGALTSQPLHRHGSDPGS
# Chain of hERG (KCNH2) (Q12809 whole entry): as above
SMILES,half-life at 1 µM [1] [h],IC50 [2] [nM],IC50 [5] [nM],IC50 [6] [nM],IC50 [7] [nM],half-life at 1 µM [8] [h],Activity [10],MST [11] [days],MST [12] [days],MST [13] [days],Activity [14],MCD [14] [mg/kg/day],IC50 [15] [equiv],logP [16],IC50 [21] [nM],further results
CC(CCNCC12CC3CC(CC(C3)C1)C2)Nc1ccnc2cc(Cl)ccc12 (stereo not drawn),1,3040,10,10,10,1,Non-toxic,>31,>31,17.2,Dose dependent effect,80,1.84,3.85,1000,MST [3]: 13 days; MST [4]: 15.2 days; selectivity ratio [9]: 305; MAC [14]: 10 mg/kg/day; inhibition at 5 µM [17]: 11.7%; IC50 [18]: > 5000 nM; Activity [19]: Non-toxic; Activity [20]: Non-toxic; Activity [22]: Non-toxic; Activity [23]: Non-toxic; Activity [24]: Active; Activity [25]: inactive; % infection at 5 µM [26]: 0.1%
CC(CCNCC12CC3CC(CC(C3)C1)C2)Nc1c(F)cnc2cc(Cl)ccc12 (stereo not drawn),0.217,3970,135,197,238,0.35,Non-toxic,26.2,>31,18.4,Dose dependent effect,80,0.61,3.25,310,inhibition at 0.125 µM [27]: 38%; Activity [28]: 84%; Activity [29]: 92%; hepatocyte CLint at 1 µM [30]: 8.9 µL/min/1e6 cells; hepatocyte CLint at 1 µM [31]: 8.7 µL/min/1e6 cells; t1/2 [32]: 1.3 h; half-life at 1 µM [33]: 1.32 h; Drug metabolism [34]: metabolite_detected; Drug metabolism [35]: metabolite_detected; Drug metabolism [36]: metabolite_detected; Drug metabolism [37]: metabolite_detected; Activity [38]: inactive; Stability [39]: 32%; % infection at 2 µM [40]: 13%
COc1cc(NC(C)CCCN)c2ncccc2c1 (stereo not drawn) [PRIMAQUINE],–,–,–,–,–,–,–,–,–,–,–,–,–,–,–,% infection at 10 µM [41]: 62%
